Measured values: ChEMBL document CHEMBL4689842, “EUbOPEN Chemogenomics Library wave 1” (2021)

System: Fibroblast
Assay: Multiplex assay against human fibroblast
Format: toxicity, cell-based
How it was run: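 Four dyes were applied at seeding to live cells: Hoechst33342, BioTracker Green Microtubule Cytoskeleton Dye, MitoTracker Red and Annexin V Alexa Fluor 680. Imaging after compound addition used a CQ1 microscope at 37°C and 5% CO2. CellPathfinder machine-learning gating then sorted cells into Hoechst high-intensity objects or normal cells, normal cells into healthy, pyknosed or fragmented nuclei, and pyknosed cells into mitotic or apoptotic, with tubulin, mitochondrial-mass and membrane-permeability phenotypes given as per cents of healthy-nucleus cells.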

[1] = 12 h, 0 µM, compound concentration 0 uM, replicate 1
[2] = 12 h, 0 µM, compound concentration 0 uM, replicate 2
[3] = 12 h, 1 µM, compound concentration 1 uM, replicate 1
[4] = 12 h, 1 µM, compound concentration 1 uM, replicate 2
[5] = 24 h, 0 µM, compound concentration 0 uM, replicate 1
[6] = 24 h, 0 µM, compound concentration 0 uM, replicate 2
[7] = 24 h, 1 µM, compound concentration 1 uM, replicate 1
[8] = 24 h, 1 µM, compound concentration 1 uM, replicate 2
[9] = 12 h, 10 µM, compound concentration 10 uM, replicate 1
[10] = 12 h, 10 µM, compound concentration 10 uM, replicate 2
[11] = 24 h, 10 µM, compound concentration 10 uM, replicate 1
[12] = 24 h, 10 µM, compound concentration 10 uM, replicate 2
[13] = 48 h, 1 µM, compound concentration 1 uM, replicate 1
[14] = 48 h, 1 µM, compound concentration 1 uM, replicate 2
[15] = 48 h, 10 µM, compound concentration 10 uM, replicate 1
[16] = 48 h, 10 µM, compound concentration 10 uM, replicate 2

CCNc1cc(N[C@H]2CC[C@H](O)CC2)nc(Nc2ccc3c(ccn3Cc3ccccc3)c2)n1
Population Apoptotic (%) [1]: 55% | Population Fragmented Nuclei (%) [1]: 24% | Population Healthy Nuclei (%) [1]: 52% | Population Hoechst High Intensity Objects (%) [1]: 26% | Population Membrane Permeable-Phenotype (%) [1]: 0% | Population Mitotic Cells (%) [1]: 44% | Population Normal (%) [1]: 73% | Population Pyknosed Nuclei (%) [1]: 22% | Population Tubulin-Different-Phenotype (%) [1]: 38% | Total Cell Count [1]: 280 | Population Apoptotic (%) [2]: 60% | Population Fragmented Nuclei (%) [2]: 40% | Population Healthy Nuclei (%) [2]: 48% | Population Hoechst High Intensity Objects (%) [2]: 47% | Population Membrane Permeable-Phenotype (%) [2]: 4% | Population Mitochondria Different-Phenotype (%) [2]: 41% | Population Mitotic Cells (%) [2]: 40% | Population Normal (%) [2]: 52% | Population Pyknosed Nuclei (%) [2]: 10% | Population Tubulin-Different-Phenotype (%) [2]: 41% | Total Cell Count [2]: 94 | Population Apoptotic (%) [3]: 76% | Population Fragmented Nuclei (%) [3]: 45% | Population Healthy Nuclei (%) [3]: 47% | Population Hoechst High Intensity Objects (%) [3]: 20% | Population Membrane Permeable-Phenotype (%) [3]: 2% | Population Mitochondria Different-Phenotype (%) [3]: 11% | Population Mitotic Cells (%) [3]: 23% | Population Normal (%) [3]: 79% | Population Pyknosed Nuclei (%) [3]: 7% | Population Tubulin-Different-Phenotype (%) [3]: 12% | Total Cell Count [3]: 286 | Population Apoptotic (%) [4]: 66% | Population Fragmented Nuclei (%) [4]: 67% | Population Healthy Nuclei (%) [4]: 29% | Population Hoechst High Intensity Objects (%) [4]: 50% | Population Membrane Permeable-Phenotype (%) [4]: 8% | Population Mitochondria Different-Phenotype (%) [4]: 17% | Population Mitotic Cells (%) [4]: 33% | Population Normal (%) [4]: 49% | Population Pyknosed Nuclei (%) [4]: 3% | Population Tubulin-Different-Phenotype (%) [4]: 34% | Total Cell Count [4]: 160 | Population Apoptotic (%) [5]: 71% | Population Fragmented Nuclei (%) [5]: 21% | Population Healthy Nuclei (%) [5]: 45% | Population Hoechst High Intensity Objects (%) [5]: 38% | Population Mitochondria Different-Phenotype (%) [5]: 65% | Population Mitotic Cells (%) [5]: 28% | Population Normal (%) [5]: 61% | Population Pyknosed Nuclei (%) [5]: 32% | Population Tubulin-Different-Phenotype (%) [5]: 50% | Total Cell Count [5]: 257 | Population Apoptotic (%) [6]: 90% | Population Fragmented Nuclei (%) [6]: 60% | Population Healthy Nuclei (%) [6]: 21% | Population Hoechst High Intensity Objects (%) [6]: 40% | Population Membrane Permeable-Phenotype (%) [6]: 0% | Population Mitochondria Different-Phenotype (%) [6]: 83% | Population Mitotic Cells (%) [6]: 10% | Population Normal (%) [6]: 59% | Population Pyknosed Nuclei (%) [6]: 18% | Population Tubulin-Different-Phenotype (%) [6]: 33% | Total Cell Count [6]: 92 | Population Apoptotic (%) [7]: 76% | Population Fragmented Nuclei (%) [7]: 45% | Population Healthy Nuclei (%) [7]: 44% | Population Hoechst High Intensity Objects (%) [7]: 21% | Population Membrane Permeable-Phenotype (%) [7]: 0% | Population Mitochondria Different-Phenotype (%) [7]: 10% | Population Mitotic Cells (%) [7]: 24% | Population Normal (%) [7]: 78% | Population Pyknosed Nuclei (%) [7]: 10% | Population Tubulin-Different-Phenotype (%) [7]: 10% | Total Cell Count [7]: 313 | Population Apoptotic (%) [8]: 100% | Population Fragmented Nuclei (%) [8]: 58% | Population Healthy Nuclei (%) [8]: 40% | Population Hoechst High Intensity Objects (%) [8]: 53% | Population Membrane Permeable-Phenotype (%) [8]: 3% | Population Mitochondria Different-Phenotype (%) [8]: 50% | Population Mitotic Cells (%) [8]: 0% | Population Normal (%) [8]: 46% | Population Pyknosed Nuclei (%) [8]: 1% | Population Tubulin-Different-Phenotype (%) [8]: 53% | Total Cell Count [8]: 152

O=C(Nc1ccc(-c2ccnc(Nc3ccc(N4CCOCC4)cc3)n2)cc1)[C@@H]1CCCN1
Population Apoptotic (%) [3]: 58% | Population Fragmented Nuclei (%) [3]: 25% | Population Healthy Nuclei (%) [3]: 41% | Population Hoechst High Intensity Objects (%) [3]: 13% | Population Membrane Permeable-Phenotype (%) [3]: 36% | Population Mitochondria Different-Phenotype (%) [3]: 11% | Population Mitotic Cells (%) [3]: 41% | Population Normal (%) [3]: 87% | Population Pyknosed Nuclei (%) [3]: 33% | Population Tubulin-Different-Phenotype (%) [3]: 47% | Total Cell Count [3]: 100 | Population Apoptotic (%) [4]: 33% | Population Fragmented Nuclei (%) [4]: 13% | Population Healthy Nuclei (%) [4]: 76% | Population Hoechst High Intensity Objects (%) [4]: 7% | Population Membrane Permeable-Phenotype (%) [4]: 4% | Population Mitochondria Different-Phenotype (%) [4]: 10% | Population Mitotic Cells (%) [4]: 66% | Population Normal (%) [4]: 92% | Population Pyknosed Nuclei (%) [4]: 10% | Population Tubulin-Different-Phenotype (%) [4]: 10% | Total Cell Count [4]: 65 | Population Apoptotic (%) [9]: 39% | Population Fragmented Nuclei (%) [9]: 35% | Population Healthy Nuclei (%) [9]: 30% | Population Hoechst High Intensity Objects (%) [9]: 13% | Population Membrane Permeable-Phenotype (%) [9]: 28% | Population Mitochondria Different-Phenotype (%) [9]: 25% | Population Mitotic Cells (%) [9]: 60% | Population Normal (%) [9]: 86% | Population Pyknosed Nuclei (%) [9]: 33% | Population Tubulin-Different-Phenotype (%) [9]: 74% | Total Cell Count [9]: 146 | Population Apoptotic (%) [10]: 77% | Population Fragmented Nuclei (%) [10]: 7% | Population Healthy Nuclei (%) [10]: 77% | Population Hoechst High Intensity Objects (%) [10]: 5% | Population Membrane Permeable-Phenotype (%) [10]: 8% | Population Mitochondria Different-Phenotype (%) [10]: 28% | Population Mitotic Cells (%) [10]: 22% | Population Normal (%) [10]: 94% | Population Pyknosed Nuclei (%) [10]: 14% | Population Tubulin-Different-Phenotype (%) [10]: 44% | Total Cell Count [10]: 65 | Population Apoptotic (%) [7]: 52% | Population Fragmented Nuclei (%) [7]: 24% | Population Healthy Nuclei (%) [7]: 52% | Population Hoechst High Intensity Objects (%) [7]: 9% | Population Membrane Permeable-Phenotype (%) [7]: 22% | Population Mitochondria Different-Phenotype (%) [7]: 6% | Population Mitotic Cells (%) [7]: 47% | Population Normal (%) [7]: 91% | Population Pyknosed Nuclei (%) [7]: 23% | Population Tubulin-Different-Phenotype (%) [7]: 35% | Total Cell Count [7]: 100 | Population Apoptotic (%) [8]: 60% | Population Fragmented Nuclei (%) [8]: 7% | Population Healthy Nuclei (%) [8]: 85% | Population Hoechst High Intensity Objects (%) [8]: 6% | Population Membrane Permeable-Phenotype (%) [8]: 3% | Population Mitochondria Different-Phenotype (%) [8]: 19% | Population Mitotic Cells (%) [8]: 40% | Population Normal (%) [8]: 93% | Population Pyknosed Nuclei (%) [8]: 7% | Population Tubulin-Different-Phenotype (%) [8]: 10% | Total Cell Count [8]: 63 | Population Apoptotic (%) [11]: 57% | Population Fragmented Nuclei (%) [11]: 37% | Population Healthy Nuclei (%) [11]: 48% | Population Hoechst High Intensity Objects (%) [11]: 12% | Population Membrane Permeable-Phenotype (%) [11]: 16% | Population Mitochondria Different-Phenotype (%) [11]: 21% | Population Mitotic Cells (%) [11]: 42% | Population Normal (%) [11]: 87% | Population Pyknosed Nuclei (%) [11]: 13% | Population Tubulin-Different-Phenotype (%) [11]: 74% | Total Cell Count [11]: 156 | Population Apoptotic (%) [12]: 58% | Population Fragmented Nuclei (%) [12]: 18% | Population Healthy Nuclei (%) [12]: 64% | Population Hoechst High Intensity Objects (%) [12]: 1% | Population Membrane Permeable-Phenotype (%) [12]: 13% | Population Mitochondria Different-Phenotype (%) [12]: 17% | Population Mitotic Cells (%) [12]: 41% | Population Normal (%) [12]: 98% | Population Pyknosed Nuclei (%) [12]: 17% | Population Tubulin-Different-Phenotype (%) [12]: 22% | Total Cell Count [12]: 72 | Population Apoptotic (%) [13]: 60% | Population Fragmented Nuclei (%) [13]: 29% | Population Healthy Nuclei (%) [13]: 60% | Population Hoechst High Intensity Objects (%) [13]: 9% | Population Membrane Permeable-Phenotype (%) [13]: 26% | Population Mitochondria Different-Phenotype (%) [13]: 4% | Population Mitotic Cells (%) [13]: 40% | Population Normal (%) [13]: 90% | Population Pyknosed Nuclei (%) [13]: 9% | Population Tubulin-Different-Phenotype (%) [13]: 27% | Total Cell Count [13]: 111 | Population Apoptotic (%) [14]: 50% | Population Fragmented Nuclei (%) [14]: 18% | Population Healthy Nuclei (%) [14]: 76% | Population Membrane Permeable-Phenotype (%) [14]: 18% | Population Mitotic Cells (%) [14]: 50% | Population Pyknosed Nuclei (%) [14]: 4% | Population Tubulin-Different-Phenotype (%) [14]: 30% | Total Cell Count [14]: 101 | Population Apoptotic (%) [15]: 83% | Population Fragmented Nuclei (%) [15]: 44% | Population Healthy Nuclei (%) [15]: 50% | Population Hoechst High Intensity Objects (%) [15]: 22% | Population Membrane Permeable-Phenotype (%) [15]: 15% | Population Mitochondria Different-Phenotype (%) [15]: 2% | Population Mitotic Cells (%) [15]: 16% | Population Normal (%) [15]: 77% | Population Pyknosed Nuclei (%) [15]: 4% | Population Tubulin-Different-Phenotype (%) [15]: 61% | Total Cell Count [15]: 179 | Population Apoptotic (%) [16]: 33% | Population Fragmented Nuclei (%) [16]: 32% | Population Healthy Nuclei (%) [16]: 64% | Population Hoechst High Intensity Objects (%) [16]: 6% | Population Membrane Permeable-Phenotype (%) [16]: 20% | Population Mitochondria Different-Phenotype (%) [16]: 3% | Population Mitotic Cells (%) [16]: 66% | Population Normal (%) [16]: 93% | Population Pyknosed Nuclei (%) [16]: 3% | Population Tubulin-Different-Phenotype (%) [16]: 53% | Total Cell Count [16]: 99
